Reference: the RNAGym collection of RNA variant scans (doi:10.1038/nmeth.2970)

B1: NELF-E aptamer (parent)
chain: CCCAACGACUGCCGAGCGAGAUUACGCUUGAGCGCCCCACUGAGGAUGCCCACGGGCGAUUGGGGCACGG

Variants of: B1
Assay: HiTS-RAP
Conditions: with NELF-E (Drosophila)
In short: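 Aptamer DNA templates bearing a T7 promoter and a ter site were sequenced on an Illumina GAIIx flowcell. T7 RNA polymerase then transcribed them in situ, and GST-Tus halted transcription over 30 minutes at 37°C. After a 30-minute room-temperature equilibration with NELF-E-mOrange at 0.064 to 1000 nM in HEPES binding buffer, clusters were imaged, using only the first binding curve. Intensities normalised to sequencing intensity were averaged per sequence and fitted with weighted Hill fits to give Kd, retaining only fits whose variance stayed under 1,000,000.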

Variant | Kd
CCCAACGACUGCCGAGCGAGAUGACGCUUGAGCGCCCCACUGAGGAUGCCCACGGGCGAUUGGGGCCCGG | 4.59 nM
CCCAACGACUGCGGAGCGAGAUUACGCUUGAGCGCCCCUCUGAGGAUGCCCACGGGCGAUUGGGGCACGG | 19 nM
CCCAACGACUGCCGAGCGAGAUUCCGCUUGAGCGCCCCACUGAGGAUGCCCACGGGCGAUUGGGGCACGG | 5.86 nM
CCCAACGACUGCCGAGCGAGAGUACGUUUGAGCGCCCCACUGAGGAUGCCCACGGGCGAUUGGGGCACGG | 4.34 nM
CCCAACGACUGCCGAGCAAGAUUACGCUUGAGCGCCCCACGGAGGAUGCCCACGGGCGAUUGGGGCACGG | 4.87 nM
CCCAACGACUGCGGAGCGAGAUUACGCUCGAGCGCCCCACUGAGGAUGCCCACGGGCGAUUGGGGCACGG | 4.94 nM
CCCAACGACUGCCGAGCGAGAUAGCGCUUGAGCGCCCCACUGAGGAUGCCCACGGGCGAUUGGGGCACGG | 6.07 nM
CCCAACGACUGCCGAGUGAGAUUACGCUUGAGCGCCCCACUGAGGAUGCCCACGGGCGAUUGGAGCACGG | 11.1 nM
CCCAACGUCUGCCGAGCGUGAUUACGCUUGAGCGCCCCACUGAGGAUGCCCACGGGCGAUUGGGGCACGG | 6.78 nM
CCCAACGACUGCCGAGCGAGAUUACGCGUGAGCGCCCCACGGAGGAUGCCCACGGGCGAUUGGGGCACGG | 5.18 nM
CCCAAGGACUGCCGAGCGAGAUUACGCUUGAGCUCCCCACUGAGGAUGCCCACGGGCGAUUGGGGCACGG | 5.79 nM
CCCAACGUCUGCCGAGCGAGAUUACGCUUGAGCGCCCCACUGAGGAUGCCCACGGGCGAUUGGCGCACGG | 7.62 nM
CCCAACGAGUGCCGAGCGAGAUUACGCUUGAGCGCCCCACUGAGGAUACCCACGGGCGAUUGGGGCACGG | 8.11 nM
CCCAACGACUGGCGAGCGAGAUUACGCUUGAGCGCCGCACUGAGGAUGCCCACGGGCGAUUGGGGCACGG | 7.38 nM
CCCAACGAUUGCCGAGCGAGAUGACGCUUGAGCGCCCCACUGAGGAUGCCCACGGGCGAUUGGGGCACGG | 5.63 nM
CCCAACGACGGCCGAGCGAGAUUACGCUUGAGCGCCCCACUGAGGAUGCCCUCGGGCGAUUGGGGCACGG | 14.9 nM
CCCAACGACUGCCGAGGGGGAUUACGCUUGAGCGCCCCACUGAGGAUGCCCACGGGCGAUUGGGGCACGG | 5.02 nM
CCCAACGAGUGCCGAGCGAGAUUACGCUUGAGCGCCCCACGGAGGAUGCCCACGGGCGAUUGGGGCACGG | 6.14 nM
CCCAACGACGGCCGAGCGAGAUUACGCUCGAGCGCCCCACUGAGGAUGCCCACGGGCGAUUGGGGCACGG | 4.67 nM
CCCAACGACGGCCGAGCGAGAUUACGCUUGAGCGCCCCACUGAGGAUGCCCACGGGCGAUUGUGGCACGG | 10.9 nM
CCCUACGACUGCCGAGCGAGAUUACGCUUGAGCGCCCCACUGAGGAUGCCCACGGGCGAUUGAGGCACGG | 13.6 nM
CCCAACGAGUGCCGAGCGAGAUUACGCUUGAGCGCCCCACUGAGGAUGCCCACUGGCGAUUGGGGCACGG | 6.83 nM
CCCAACGUCUGCCGAUCGAGAUUACGCUUGAGCGCCCCACUGAGGAUGCCCACGGGCGAUUGGGGCACGG | 7.54 nM
CCCAACGACUUCCGAGCGAGAUUACGCUUGAGCGCCCCACGGAGGAUGCCCACGGGCGAUUGGGGCACGG | 6.22 nM
CCCAACGACUGCCGAGCGAGAUGACGCUUGAGCGCCCCACUGAGGAUGCCCACGGGCGAGUGGGGCACGG | 4.68 nM
CCCAAGGACUGCCGAGCGAGAUUACGCUUGAGCGCUCCACUGAGGAUGCCCACGGGCGAUUGGGGCACGG | 7.42 nM

Variant | Kd
CCCAAUGACUGCCGAGCGAGAUUACGCUUGAGCGCCCCACCGAGGAUGCCCACGGGCGAUUGGGGCACGG | 81.8 nM
CCCAACGACUUCCGAUCGAGAUUACGCUUGAGCGCCCCACUGAGGAUGCCCACGGGCGAUUGGGGCACGG | 6.7 nM
CCCAACGACUGCCGAGCGAGAUUACGCUGGAGCGCCCCACUGAGGAUGCCCACGGUCGAUUGGGGCACGG | 5.44 nM
CCCAGCGACCGCCGAGCGAGAUUACGCUUGAGCGCCCCACUGAGGAUGCCCACGGGCGAUUGGGGCACGG | 4.79 nM
CCCGACGACUGCCGAGCGAGAUUACGCUUGAGCGCCCCACCGAGGAUGCCCACGGGCGAUUGGGGCACGG | 73 nM
UCCAACGACUGCCGAGCGAGAUUACGCUUGAGCGCCCCACUGAGGAUGCCCACGGGCGAUUGGGGCACGG | 4.73 nM
CCCAACGACGGCCGAGCGAGAUUACGCUUGAGCGCCCCACUGAGGAUGCCCACGGGCGAUGGGGGCACGG | 8.63 nM
CCCAACGACUGCCGAGCGAGAUUGCGCUUGUGCGCCCCACUGAGGAUGCCCACGGGCGAUUGGGGCACGG | 6.88 nM
CCCAAGGACUGCCGAGCGAGAUUACGCUUGUGCGCCCCACUGAGGAUGCCCACGGGCGAUUGGGGCACGG | 5.5 nM
CCCAAGGACUGCCGAGCGAGGUUACGCUUGAGCGCCCCACUGAGGAUGCCCACGGGCGAUUGGGGCACGG | 5.74 nM
CCCAACGACUGGCGAGCGAGAUUAGGCUUGAGCGCCCCACUGAGGAUGCCCACGGGCGAUUGGGGCACGG | 4.47 nM
CCCAACGACUGCCGAGGGAGAUUACGCUGGAGCGCCCCACUGAGGAUGCCCACGGGCGAUUGGGGCACGG | 4.86 nM
CCCAACGCCUGCGGAGCGAGAUUACGCUUGAGCGCCCCACUGAGGAUGCCCACGGGCGAUUGGGGCACGG | 6.73 nM
CCCAACGACUGCCGAGCGAGAGUACGCUUGAGCGCCCCACUGAGGAUGCCCACGGGCGAUUGGGGAACGG | 4.13 nM
CCCAACGAGUGCCGAGCGAGAUUACGCUUGAGCGCCCCACUGAGGAUGUCCACGGGCGAUUGGGGCACGG | 23.1 nM
CCCAACGACUGCCGAGCGAGAGUACGCUUUAGCGCCCCACUGAGGAUGCCCACGGGCGAUUGGGGCACGG | 6.56 nM
CCCGACGACUGCCGAGCGAGUUUACGCUUGAGCGCCCCACUGAGGAUGCCCACGGGCGAUUGGGGCACGG | 5.84 nM
CCCAACGACUGCCGAGCGAGAUGACGCUUGAGCGCCCCACUGAGGAUGCCCACGGGCGAUUGGCGCACGG | 6.24 nM
CCCAAGGACUGCCGAGCGAGAUUACGCUUGAGCGCCCCACUGAGGAUGCCCACGGGCGAAUGGGGCACGG | 10.9 nM
CCCAUCAACUGCCGAGCGAGAUUACGCUUGAGCGCCCCACUGAGGAUGCCCACGGGCGAUUGGGGCACGG | 6.51 nM
CCCAACAUCUGCCGAGCGAGAUUACGCUUGAGCGCCCCACUGAGGAUGCCCACGGGCGAUUGGGGCACGG | 8.46 nM
CCCAACGACUGCCGAGCGAGAUUACGCUUGAGCGCCCCACUGGGGAUGCCCACGGGCGAUUGGGGCACGG | 24.6 nM
CCCAACGACGGCCGAGCGAGAUUACGCUUGAGCGCCCCACUGCGGAUGCCCACGGGCGAUUGGGGCACGG | 75.8 nM
CCCAACGUCUGCCGAGCGAGAUUACGCUUGAGCGCCCCACUGAGGAUGCCCACGGGCGAUAGGGGCACGG | 29.9 nM
CCCAACGACUGCCGGGCGGGAUUACGCUUGAGCGCCCCACUGAGGAUGCCCACGGGCGAUUGGGGCACGG | 6.95 nM
CCCAACGACAGCCGAGCGAGAUUACGCUUGAGCGCCCCACUGAGGAUGCCCACGGGUGAUUGGGGCACGG | 5.96 nM

Variant | Kd
CCCGACGACUGCCGAGCGAGAUUACGCUUGAGCGCGCCACUGAGGAUGCCCACGGGCGAUUGGGGCACGG | 10.4 nM
CCCAAGGCCUGCCGAGCGAGAUUACGCUUGAGCGCCCCACUGAGGAUGCCCACGGGCGAUUGGGGCACGG | 6.37 nM
CCCGACGACUGCCGAGCGAGACUACGCUUGAGCGCCCCACUGAGGAUGCCCACGGGCGAUUGGGGCACGG | 4.86 nM
CCCAUCGACUGCCGAGCAAGAUUACGCUUGAGCGCCCCACUGAGGAUGCCCACGGGCGAUUGGGGCACGG | 5.46 nM
CCCAACGACUGUCGAGCGAGAUUACGCUUGAGCGCCCCACGGAGGAUGCCCACGGGCGAUUGGGGCACGG | 6.2 nM
CCCAACGAUUGGCGAGCGAGAUUACGCUUGAGCGCCCCACUGAGGAUGCCCACGGGCGAUUGGGGCACGG | 6.92 nM
CCCAACGACAGCCGAGCGAGAUUACGCUUGAGCGCCCCACUGAGGAUGCCCACGGGCGAUAGGGGCACGG | 26 nM
CCCGACGACUGCCGAGCGAGAUUACGCUUGAGCGCCCCACUGAGGAUGCCCACGGGCGAUUGGGACACGG | 5.5 nM
CCCAAUGACUGCCGAGCGAGAUUACGCUAGAGCGCCCCACUGAGGAUGCCCACGGGCGAUUGGGGCACGG | 5.66 nM
CCCAACGACUGCUGAGCGAGAUUACGCUUGAGCGCCUCACUGAGGAUGCCCACGGGCGAUUGGGGCACGG | 7.46 nM
CCCAAGGACUGCCGAGCGAGAUUACGCUUGAGCGCCCCACUGAGGAUGCCCACGGGCGAUUGGAGCACGG | 7.6 nM
CCCAACGACUGCCGAUCGAGAUUACGCUUGAGCGCCCCACUGAGGAUGCCCGCGGGCGAUUGGGGCACGG | 4.81 nM
CCCAACGUCUGCCGAGCAAGAUUACGCUUGAGCGCCCCACUGAGGAUGCCCACGGGCGAUUGGGGCACGG | 5.68 nM
CCCAACGACUGCCGAGCGAGAUUACGCUUGAUCGCCCCACUGAGGAUGCCCACGGGCGAUUGGGGCACGG | 5.38 nM
CCCUACGACUGCCGAGCGAGAUUACGCUUAAGCGCCCCACUGAGGAUGCCCACGGGCGAUUGGGGCACGG | 3.77 nM
CCCAACGACUGCCGAGCGAGAUUACGCUUGAGCGCCCCACGGAGGAUGCUCACGGGCGAUUGGGGCACGG | 13.8 nM
CCCAACGACUGCCGAGCGAGAUUACGCUUGAGCGCCCCACUGAGGAUGCCCUCGGGCGAUUGAGGCACGG | 50.8 nM
CCCAACGACUGCCGAGCGAGAUUACGCUUGAGCGCCCCACUGAGGAUGCCCACGGUCGAUUGGGGCACGG | 5.3 nM
CCCAACGGCUGCCGAGCGAGAUUACGCUUGAGCGCCCCACUGAGGAUGCCCACGGGCGAUUGGGUCACGG | 8.03 nM
CCCCACGACGGCCGAGCGAGAUUACGCUUGAGCGCCCCACUGAGGAUGCCCACGGGCGAUUGGGGCACGG | 6.48 nM
CCCAACGACUUCCGAGCGAGAUUACGCUUGAGCGCCCCACUGAGGAUGCCCACGGGCGAUAGGGGCACGG | 41.1 nM
CCCAACGACUACCGAGCGAGAUUACGCUGGAGCGCCCCACUGAGGAUGCCCACGGGCGAUUGGGGCACGG | 6.58 nM
CCCAGCGACUGCCGAGCGAGAUUACGCCUGAGCGCCCCACUGAGGAUGCCCACGGGCGAUUGGGGCACGG | 10.2 nM
CCCAACGAGUGCCGAGCGAGAUUACGCUUGAGCGCCCCACUGAUGAUGCCCACGGGCGAUUGGGGCACGG | 9.09 nM
CCCAAGGACUGCCGAGCGGGAUUACGCUUGAGCGCCCCACUGAGGAUGCCCACGGGCGAUUGGGGCACGG | 5.53 nM
